According to ChEMBL document CHEMBL2069297, “Inhibition of galactosyltransferases by a novel class of donor analogues” (J Med Chem, 2012):
Active and inactive are the calls of the source. The calls are words filed in the database; no cut-off is given here.

What was measured:
[1] = Inhibition of Neisseria meningitidis alpha-1,4-GalT after 15 mins by Dixon plot analysis
Outline: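 Radiochemical transfer assay with DTT-activated N. meningitidis LgtC (0.010 ng): UDP-Gal 0.57 μM plus UDP-[3H]-Gal, Lacβ-O(CH2)8CO2Me 2 mM, DTT 1.7 mM, inhibitor 0–12.5 μM, in A/B buffer pH 7. Incubated 15 min at 37 °C, stopped with water.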

[2] = Inhibition of human GTB after 15 mins by Dixon plot analysis
Outline: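 Radiochemical assay on human GTB (0.049 ng): UDP-Gal 26 μM with UDP-[3H]-Gal, Fucα1,2Galβ-O(CH2)7CH3 acceptor 500 μM, inhibitor 0–62.5 μM, in A/B buffer pH 7. Incubated 15 min at 37 °C, then quenched with water.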

[3] = biological target: T1, Beta-1,4-galactosyltransferase 1 (Bos taurus) (UniProt P08037); assay: Ratio of Km for the compound to Km for UDP-Gal in bovine beta-1,4-GalT
T1 sequence (whole entry): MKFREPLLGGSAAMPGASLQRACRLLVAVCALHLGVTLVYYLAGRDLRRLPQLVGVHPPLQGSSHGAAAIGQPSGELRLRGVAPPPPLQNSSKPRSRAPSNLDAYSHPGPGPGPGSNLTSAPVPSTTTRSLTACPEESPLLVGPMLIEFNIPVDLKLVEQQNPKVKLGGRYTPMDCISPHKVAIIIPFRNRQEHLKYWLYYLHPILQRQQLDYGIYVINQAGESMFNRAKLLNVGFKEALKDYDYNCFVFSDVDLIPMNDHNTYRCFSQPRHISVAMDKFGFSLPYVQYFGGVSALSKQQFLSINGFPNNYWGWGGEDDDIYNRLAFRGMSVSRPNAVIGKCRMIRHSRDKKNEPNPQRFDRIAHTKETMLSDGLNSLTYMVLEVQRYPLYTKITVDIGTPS

[4] = biological target: N-acetyllactosaminide alpha-1,3-galactosyltransferase (Bos taurus, UniProt P14769); assay: Inhibition of alpha-1,3-GalT in bovine after 15 mins by Dixon plot analysis
Sequence of N-acetyllactosaminide alpha-1,3-galactosyltransferase (P14769 whole entry): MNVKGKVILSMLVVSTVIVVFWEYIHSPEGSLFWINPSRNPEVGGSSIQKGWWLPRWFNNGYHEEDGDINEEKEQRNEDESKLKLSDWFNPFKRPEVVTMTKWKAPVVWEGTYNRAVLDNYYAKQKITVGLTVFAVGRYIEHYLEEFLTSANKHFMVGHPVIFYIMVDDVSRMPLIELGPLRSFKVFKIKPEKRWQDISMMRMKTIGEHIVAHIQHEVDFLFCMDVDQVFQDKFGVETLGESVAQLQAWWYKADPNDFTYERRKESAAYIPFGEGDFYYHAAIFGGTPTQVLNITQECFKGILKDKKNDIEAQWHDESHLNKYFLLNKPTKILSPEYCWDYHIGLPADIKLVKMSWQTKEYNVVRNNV
Outline: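 Bovine α-1,3-GalT (1.3 μg) in A/B buffer pH 7 with UDP-Gal 76 μM plus UDP-[3H]-Gal, Lacβ-O(CH2)8CO2Me 500 μM, and inhibitor 0–62.5 μM. Incubated 15 min at 37 °C, stopped with water; radiolabeled galactose transfer measured.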

[5] = Drug uptake in human HL60 cell endoplasmic reticulum at 100 uM after 24 hrs by confocal fluorescence microscopy; type: ADME, cell-based; details: hl-60, 24 h
Outline: (§1)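 HL-60 cells were grown in RPMI 1640 with 16.7% (v/v) heat-inactivated FCS, L-glutamine and PenStrep. They were seeded at 10^6 cells/mL onto a glass coverslip and kept 24 h at 37 °C, 5% CO2 with the sodium-salt analogue at 100 μM. The coverslip was washed with medium to remove extracellular fluorophore. The compound's intrinsic blue fluorescence (λem 434 nm) was imaged by confocal microscopy at 364 nm.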

[6] = Drug uptake in human HL60 cell golgi apparatus at 100 uM after 24 hrs by confocal fluorescence microscopy; type: ADME, cell-based; details: hl-60, 24 h; outline: as §1
Neisseria meningitidis [7] = assay: Binding affinity to Neisseria meningitidis alpha-1,4-GalT after 10 mins by fluorescence quenching assay
Outline: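 Titration of the fluorescent donor analogue (200 nM final) with LgtC protein stock diluted 1/5 to 1/640 (eight dilutions) in A/B buffer (50 mM MOPS pH 7.0, 20 mM MnCl2, 1 mg/mL BSA). Emission read after 10 min at 37 °C (excitation 350 nm, emission 430 nm) and plotted against enzyme dilution. Run in triplicate.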

Neisseria meningitidis [8] = assay: Binding affinity to Neisseria meningitidis alpha-1,4-GalT by fluorescence quenching assay in presence of unlabeled UDP-Gal and UDP
[9] = Binding affinity to Neisseria meningitidis alpha-1,4-GalT after 15 mins by competitive binding assay

Row | SMILES | Ki [1] | Ki [2] | Ratio [3] | Ki [4] | other results
1 | O=Cc1ccc(-c2cn([C@@H]3O[C@H](COP(=O)(O)OP(=O)(O)O[C@H]4O[C@H](CO)[C@H](O)[C@H](O)[C@H]4O)[C@@H](O)[C@H]3O)c(=O)[nH]c2=O)s1 [listing 1 of 2 here] | 0.45 µM | 2.4 µM |  |  | 
2 | O=Cc1ccc(-c2cn([C@@H]3O[C@H](COP(=O)(O)OP(=O)(O)O[C@H]4O[C@H](CO)[C@H](O)[C@H](O)[C@H]4O)[C@@H](O)[C@H]3O)c(=O)[nH]c2=O)s1 [listing 2 of 2 here] |  |  | 2 |  | 
3 | COc1ccc(-c2cn([C@@H]3O[C@H](COP(=O)(O)OP(=O)(O)O[C@H]4O[C@H](CO)[C@H](O)[C@H](O)[C@H]4O)[C@@H](O)[C@H]3O)c(=O)[nH]c2=O)cc1 |  |  | 3.3 |  | 
4 | O=c1[nH]c(=O)n([C@@H]2O[C@H](COP(=O)(O)OP(=O)(O)O[C@H]3O[C@H](CO)[C@H](O)[C@H](O)[C@H]3O)[C@@H](O)[C@H]2O)cc1-c1ccco1 | 1.9 µM | 33 µM | 2 | 90 µM | 
5 | O=Cc1ccc(-c2cn([C@@H]3O[C@H](COP(=O)(O)OP(=O)(O)CC[C@H]4O[C@H](CO)[C@H](O)[C@H](O)[C@H]4O)[C@@H](O)[C@H]3O)c(=O)[nH]c2=O)s1 [listing 1 of 2 here] | 1.7 µM | 3.8 µM |  | 18 µM | 
6 | O=Cc1ccc(-c2cn([C@@H]3O[C@H](COP(=O)([O-])OP(=O)([O-])CC[C@H]4O[C@H](CO)[C@H](O)[C@H](O)[C@H]4O)[C@@H](O)[C@H]3O)c(=O)[nH]c2=O)s1.[Na+].[Na+] |  |  |  |  | Drug uptake [5]: Active; Drug uptake [6]: Active
7 | O=Cc1ccc(-c2cn([C@@H]3O[C@H](COP(=O)(O)OP(=O)(O)CC[C@H]4O[C@H](CO)[C@H](O)[C@H](O)[C@H]4O)[C@@H](O)[C@H]3O)c(=O)[nH]c2=O)s1 [listing 2 of 2 here] |  |  |  |  | Activity (Neisseria meningitidis [7]): Dose-dependent effect; Activity (Neisseria meningitidis [8]): inactive
8 | O=c1[nH]c(=O)n([C@@H]2O[C@H](COP(=O)(O)OP(=O)(O)O[C@H]3O[C@H](CO)[C@H](O)[C@H](O)[C@H]3O)[C@@H](O)[C@H]2O)cc1-c1ccccc1 | 6 µM | 48 µM | 6 | 76 µM | 
9 | O=c1ccn([C@@H]2O[C@H](COP(=O)(O)OP(=O)(O)O)[C@@H](O)[C@H]2O)c(=O)[nH]1 [URIDINE_DIPHOSPHATE] |  |  |  |  | IC50 [9]: 46 µM
10 | O=Cc1ccc(-c2cn([C@@H]3O[C@H](COP(=O)([O-])OP(=O)([O-])O[C@H]4O[C@H](CO)[C@H](O)[C@H](O)[C@H]4O)[C@@H](O)[C@H]3O)c(=O)[nH]c2=O)s1.[Na+].[Na+] |  |  |  |  | Drug uptake [5]: Active; Drug uptake [6]: Active
